Assay outcomes deposited in PubChem BioAssay by several laboratories.
Compounds with a hit are over-represented: about 5.3% of the library has one in this group of screens.
NALP3 yeast inh – blocks the NALP3 inflammasome reconstituted in yeast. Yeast reconstituted NLRP3/ASC/caspase-1, beta-gal luminescence, 24 h. inhibition, % at 10 µM. 0.39% of 330,000 active;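 active = inhibition of 50% or more; inactive = inhibition below 50%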
CSC inhib – cancer stem cell inhibition. cancer stem cell-like cells viability, luminescence. inhibition, % at 7.5 µM. 1.1% of 300,000 active. AID 2717; in the data active = inhibition above about 75%; inconclusive = no clear call, values can overlap the other calls; tested in HMLE shEcad cells
T cruzi inh – blocks replication of Trypanosoma cruzi; T. cruzi beta-gal in NIH3T3, luminescence, 90 h; inhibition, % (no concentration beside the values); 1.4% of 300,000 active;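 active = mean inhibition across valid replicates above about 55%, limit read from the data; inconclusive = mean below that limit but half or more replicates reach it; inactive = mean below it, under half of replicates reach it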;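 note: signal also drops with host cell toxicity which is not excluded here; higher percent means less beta-gal luminescence so fewer parasites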
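Assay system: NIH/3T3 fibroblasts plus reporter T. cruzi. Amount: NIH/3T3 cells, 5,000 per well. Buffer or medium: DMEM, 2% fetal bovine serum. Doses: compound pinned at 50 nL/well, DMSO. Schedule: ≥90 h infection period, 3 h prior cell attachment. Signal: luminescent β-galactosidase signal after 60 min lysis. Read-out: parasite load inhibition, %.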
Calb FLC – affects C. albicans growth with fluconazole | C. albicans CaCi-2 + fluconazole, Alamar Blue growth, 48 h | growth inhibition, % (concentration not given with the values) | 0.57% of 300,000 active | AID 1979;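 active = growth inhibition above about 58% in most replicates, limit read from the data, passing the limit was not always enough; inconclusive = exactly half the replicates above a set limit; inactive = most replicates below a set limit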;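 note: all wells also contain fluconazole at 8 µg/ml as a sub-toxic cotreatment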
Beta apoptosis – blocks beta cell apoptosis; protection from apoptosis, % (test concentration not listed); INS-1E cytokine-induced death, ATP luminescence, 48 h; percent of positive-control rescue, neutral wells zero; 0.8% of 300,000 active;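 active = Every replicate reaches about 75%, or at least half do and their mean reaches it too, limit read from the data; inconclusive = At least half of replicates reach the limit but their mean does not; inactive = Under half of replicates reach the limit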;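 note: higher means more ATP so stronger rescue from cytokine killing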
Mdm2 MdmX PPI – human Mdm2/MdmX binding inhibition; SaOS-2 split-luciferase Mdm2/MdmX complementation, luminescence; inhibition, % at 8 µM; 3% of 330,000 active; AID 485346;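 active = inhibition of at least 50% at 8 µM in the primary screen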
Target sequence (O15151 whole entry, looked up): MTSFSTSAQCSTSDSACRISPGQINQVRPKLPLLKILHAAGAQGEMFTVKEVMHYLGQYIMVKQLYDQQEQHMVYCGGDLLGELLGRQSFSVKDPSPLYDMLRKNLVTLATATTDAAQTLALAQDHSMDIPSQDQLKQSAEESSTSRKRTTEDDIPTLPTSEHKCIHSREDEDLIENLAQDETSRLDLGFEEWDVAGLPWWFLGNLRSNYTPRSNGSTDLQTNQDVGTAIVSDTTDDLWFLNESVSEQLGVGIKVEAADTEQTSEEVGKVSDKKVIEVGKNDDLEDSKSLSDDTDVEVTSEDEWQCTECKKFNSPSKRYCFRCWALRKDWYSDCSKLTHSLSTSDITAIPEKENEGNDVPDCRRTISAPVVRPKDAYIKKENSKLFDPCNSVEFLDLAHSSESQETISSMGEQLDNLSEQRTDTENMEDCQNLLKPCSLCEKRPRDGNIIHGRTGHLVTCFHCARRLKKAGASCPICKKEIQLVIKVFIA
Target sequence (Q00987 whole entry, looked up): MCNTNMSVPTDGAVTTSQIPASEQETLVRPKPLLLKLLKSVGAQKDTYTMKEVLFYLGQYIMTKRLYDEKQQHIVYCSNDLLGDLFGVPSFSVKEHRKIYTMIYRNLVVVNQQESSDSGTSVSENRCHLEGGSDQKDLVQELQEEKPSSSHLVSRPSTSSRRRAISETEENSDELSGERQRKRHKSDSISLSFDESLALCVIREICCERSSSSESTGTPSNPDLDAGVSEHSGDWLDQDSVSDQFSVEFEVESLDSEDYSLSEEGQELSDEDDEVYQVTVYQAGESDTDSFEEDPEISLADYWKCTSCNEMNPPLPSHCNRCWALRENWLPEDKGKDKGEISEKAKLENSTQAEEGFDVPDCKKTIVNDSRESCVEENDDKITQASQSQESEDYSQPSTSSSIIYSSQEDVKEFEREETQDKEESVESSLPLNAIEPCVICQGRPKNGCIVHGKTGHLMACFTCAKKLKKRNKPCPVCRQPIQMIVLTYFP
Mdm2-MdmX conf – human Mdm2/MdmX binding inhibition, confirmed. shares compounds with Mdm2 MdmX PPI. luminescent assay. inhibition, % at 8 µM. 55% of 10,000 active. AID 489028; in the data active = inhibition above about 40%
Full FLuc ctr – full-length luciferase inhibition in Mdm2/MdmX counter-screen; shares compounds with Mdm2 MdmX PPI; SaOS-2 full-length luciferase counterscreen, luminescence; inhibition, % at 8 µM; 77% of 6,200 active; AID 504607;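 active = mean inhibition at 8 µM reaching about 37%, which flags the compound as non-specific, limit read from the data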;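 note: p53-null SaOS-2 cells with luciferase driven by a doxycycline-inducible promoter; compound on cells about two nights before reading with doxycycline added after day one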
Hits are given with their value; i = inactive; ? = inconclusive; nt = no result shown.

SMILES	NALP3 yeast inh	CSC inhib	T cruzi inh	Calb FLC	Beta apoptosis	Mdm2 MdmX PPI	Mdm2-MdmX conf	Full FLuc ctr
C/C(=N/O)c1cc(C(C)(C)C)c(O)c(C(C)(C)C)c1	i	i	i	i	i	i	nt	nt
Cc1ccc(NC(=O)Nc2nnc(Cc3ccc([N+](=O)[O-])cc3)s2)cc1C	i	nt	i	i	nt	57	i	39
Cn1nc(-c2ccccc2)cc1NC(=O)c1ccccc1	i	i	i	i	i	i	nt	nt
O=C(Nc1ccccc1)c1nc[nH]c1C(=O)NCCCCNC(=O)c1[nH]cnc1C(=O)Nc1ccccc1	i	i	nt	nt	i	77.1	45.1	89.9
O=C(NC1CC1)C1CCN(S(=O)(=O)c2ccc(Cl)c([N+](=O)[O-])c2)CC1	i	i	nt	nt	i	97	75	58
COc1ccc(CNC(=O)c2cc(=O)c3ccc(C)c(C)c3o2)cc1	i	i	i	i	i	i	nt	nt
CCN1C=CC(=C2C(=O)c3ccccc3C2=O)C=C1	i	i	i	i	i	72	78	37
Cc1noc(C)c1CSc1nc2ccccc2c(=O)n1-c1ccccc1	i	i	i	i	i	67	63	67
S=C(Nc1ccc(Br)cc1)NC1CCCC1	i	i	i	i	i	i	nt	nt
CCOC(=O)c1c(CSCc2ccccc2)oc2ccc(O)c(CN(C)C)c12	i	i	i	i	i	54.2	46.9	64.8
Cc1cc(NCCCn2ccnc2)n2ncc(-c3ccc(Cl)cc3)c2n1	i	i	i	i	i	60	86	52
CCC/C(=C1/c2ccccc2C(=O)N1c1ccccc1)c1ccc2[nH]ccc2c1	i	134.8	nt	nt	i	59.1	52.4	45.4
Cc1nc2c(-c3ccc(F)cc3)cnn2c(N)c1-c1ccccc1	i	i	i	i	i	91	87	110
COc1ccc(Cl)cc1NC(=O)c1nnn(CC(=O)Nc2cc(C)cc(C)c2)c1N	i	i	i	i	nt	94	57	55
COc1ccccc1N1CCN(Cc2cc(Br)c(O)c3ncccc23)CC1	i	77	59	88	102	61	60	60
COCCN(C(=O)COC(=O)/C=C/c1nc2ccccc2s1)c1c(N)n(Cc2ccccc2)c(=O)[nH]c1=O	i	i	i	i	i	64	i	nt
CCCCn1c(=N)n(CC(=O)c2ccc(Br)s2)c2ccccc21	i	i	i	i	82.9	96.6	59.4	52.8
COc1ccc(/C=C/C(=O)NC(=S)Nc2cc3oc4ccccc4c3cc2OC)cc1	i	i	i	i	i	90.0	i	nt
CCN(CC)CCn1c(=N)n(CC(O)COc2cccc(C)c2)c2ccccc21 (centres undefined)	i	i	i	i	i	i	nt	nt
CCCNC(=O)Cn1nc(C)n2c(cc3cc(F)ccc32)c1=O	i	i	i	i	i	i	nt	nt
O=C(O)C1Cc2c([nH]c3ccccc23)C(c2ccc3c(c2)OCO3)N1 (centres undefined)	i	i	i	i	i	i	nt	nt
CCOC(=O)c1ccc(NS(=O)(=O)c2c(C)n[nH]c2C)cc1	i	i	nt	nt	i	i	nt	nt
CCN(CC)C(=O)[C@H]1C[C@H](CC(=O)NCc2cccc(C(F)(F)F)c2)C(=O)N2CCc3c([nH]c4cc(-c5ccco5)ccc34)[C@]12C	nt	nt	nt	nt	nt	53.2	i	nt
COc1cccc(CN2CCNC(=O)C2CC(=O)NCCOc2cccnc2)c1OC (centres undefined)	i	i	i	i	i	i	nt	nt
CNc1nc(-c2ccccc2)nnc1C(F)(F)F	i	i	i	i	nt	i	nt	nt
CCCCOC(=O)Cn1c2ccc(OC)cc2c2nc3ccccc3nc21	i	i	i	i	i	74.5	i	nt
Nc1nc(SCc2ccc(Cl)cc2Cl)ns1	i	i	i	i	i	i	nt	nt
CCN1C(=O)[C@H]2[C@@H](c3ccc(-c4ccc(F)cc4)c(OC)c3)N[C@@](Cc3ccccc3)(C(=O)OC)[C@H]2C1=O	i	nt	nt	nt	i	58.0	i	nt
COc1cccc(/C=C/C(=O)OCC(=O)c2ccc(S(=O)(=O)N3CCCCC3)cc2)c1OC	i	i	i	i	i	i	nt	nt
O=C(Cc1ccccc1)Nc1ccc2oc(-c3cccnc3)nc2c1	i	i	i	i	i	i	nt	nt
